Here are results for two molecules from ChEMBL document CHEMBL3826882, “Discovery of 1-((2R,4aR,6R,7R,7aR)-2-Isopropoxy-2-oxidodihydro-4H,6H-spiro[furo[3,2-d][1,3,2]dioxaphosphinine-7,2'-oxetan]-6-yl)pyrimidine-2,4(1H,3H)-dione (JNJ-54257099), a 3'-5'-Cyclic Phosphate Ester Prodrug of 2'-Deoxy-2'-Spirooxetane Uridine Triphosphate Useful for HCV Inhibition” (J Med Chem, 2016).

Data set [1] deals with Hepatocyte. The data set can be described thus: Drug level in human hepatocytes in presence of pan-CYP inhibitor 1-ABT by LC-MS/MS analysis. It is filed as ADME, cell-based.
Data set [2] relates to Hepatocyte. The data set can be described thus: Drug metabolism in human hepatocytes assessed as ((4R,5R,7R,8R)-5-(2,4-dioxo-3,4-dihydropyrimidin-1(2H)-yl)-8-hydroxy-1,6-dioxaspiro[3.4]octan-7-yl)methyl dihydrogen phosphate formation in presence of CYP3A4 inhibitor ketoconazole by LC-MS/MS analysis. The format is ADME, cell-based.
The test system of data set [3] is Liver. Nature of the data set: Tmax in dog liver assessed as 2'-deoxy-2'-spirooxetane uridine triphosphate at 50 mg/kg, po. It is filed as ADME, organism-based, Canis lupus familiaris. As to conditions: in vivo; call rule not given here. In short, it runs like this: (§1)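 Single oral dose of 50 mg/kg formulated in 20% HP-β-cyclodextrin. Prodrug and its triphosphate were measured in plasma and liver (ng/mL or ng/g) over time, and Cmax, tmax, AUC, tlast and t1/2 were derived. For some analytes, data from two independent studies are reported.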

The nature of data set [4]: Ratio of AUC (0 to last) in mouse liver to AUC (0 to last) in mouse plasma. The format is ADME. In short, it runs like this:
(§2)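 Single oral dose of 50 mg/kg in 20% HP-β-cyclodextrin. Prodrug and triphosphate measured in plasma and liver over time (tlast 6–30 h). Half-life, Cmax, tmax and AUC0-last derived; liver/plasma ratio taken from AUC0-last. Prodrug data pooled from two independent studies.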

The test system of data set [5] is Liver. Nature of the data set: AUC (0 to infinity) in mouse liver assessed as 2'-deoxy-2'-spirooxetane uridine triphosphate at 50 mg/kg, po. The format is ADME, organism-based. More on the design: dose 50 mg/kg, time infinity, route oral. Conditions: in vivo. In short, it runs like this:
(§3)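 Oral dose 50 mg/kg, formulated in 20% HP-β-cyclodextrin. Prodrug and triphosphate were measured in plasma and liver (ng/mL or ng/g). Parameters derived were Cmax, tmax, AUC0-last, AUC0-inf and t1/2. Some prodrug data come from two independent studies.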

For data set [6], the system named is Hepatocyte. Nature of the data set: Prodrug conversion in rat primary hepatocytes assessed as 2'-deoxy-2'-spirooxetane uridine triphosphate formation measured at 2 hrs by LC-MS/MS analysis. The format is ADME, cell-based. The gist of the method:
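Hepatocyte primary cultures followed over time for triphosphate formation in cell lysates: rat and mouse up to 24 h, human up to 96 h.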

A short description of data set [7]: Ratio of AUC (0 to last) in dog liver to AUC (0 to last) in dog plasma. The format is ADME, Canis lupus familiaris. The gist of the method: as §2
A short description of data set [8]: Half life in mouse liver at 50 mg/kg, po. The format is ADME, organism-based. The gist of the method:
as §2

A short description of data set [9]: Tmax in dog plasma at 50 mg/kg, po. It is filed as ADME, organism-based, Canis lupus familiaris. The gist of the method: as §1
In data set [10] the test system is Liver. Nature of the data set: Tlast in rat liver assessed as 2'-deoxy-2'-spirooxetane uridine triphosphate at 50 mg/kg, po. It is filed as ADME, organism-based. As to conditions: in vivo. The gist of the method:
as §1

For data set [11], the system named is Hepatocyte. Nature of the data set: Drug level in human hepatocytes in presence of CYP3A4 inhibitor ketoconazole by LC-MS/MS analysis. The format is ADME, cell-based.
Data set [12] addresses Cytochrome P450 3A4 (Homo sapiens, UniProt P08684). Nature of the data set: Drug metabolism in baculovirus infected insect cell microsomes expressing human CYP3A4 assessed as CYP3A4-mediated intrinsic clearance per pmol CYP3A4 at 22.7 uM. It is filed as ADME. As to conditions: recombinant enzyme. The gist of the method:
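Incubation at 22.7 µM with human CYP3A4 supersomes. Intrinsic clearance (µL/min.pmol P450) and half-life (min) were determined.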

Data set [13] relates to Hepatitis C virus. Nature of the data set: Antiviral activity against HCV genotype 3a infected in homozygous cDNA-uPA chimeric SCID mouse bearing humanized hepatocytes assessed as reduction in HCV RNA level in serum administered through oral gavage once daily for 7 days by RT-PCR method. It is filed as functional, organism-based. Conditions: Hepacivirus hominis, Hepatocyte. The gist of the method:
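Male chimeric SCID cDNA-uPA+/+ mice with human hepatocyte liver (≥70% replacement by blood human albumin) and serum HCV RNA >1.0×10^6 copies/mL the week before dosing. Oral gavage for 7 days in 20% HP-β-CD, 50-200 mg/kg QD or BID. Serum sampled pre-dose on days 1, 2, 3, 5 and 7. Real-time PCR; mean change in log10 copies/mL, day 7 vs day 1 pre-dose.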

Data set [14] deals with Plasma. The data set can be described thus: Tlast in rat plasma at 50 mg/kg, po. It is filed as ADME, organism-based. Conditions: in vivo. The gist of the method: as §1
A short description of data set [15]: Tmax in mouse liver at 50 mg/kg, po. The format is ADME, organism-based. The gist of the method: as §1
The subject of data set [16] is Liver. The data set can be described thus: AUC (0 to last) in dog liver at 50 mg/kg, po. It is filed as ADME, organism-based, Canis lupus familiaris. As to conditions: in vivo. The gist of the method: as §3
Data set [17] has as its system Hepatocyte. The data set can be described thus: Prodrug conversion in human cryopreserved hepatocytes assessed as 2'-deoxy-2'-spirooxetane uridine triphosphate level per million cells at 10 uM after 24 hrs by LC-MS/MS analysis. The format is ADME, cell-based. The gist of the method:
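Plated cryopreserved hepatocytes (study B) incubated with 10 µM unlabeled prodrug for 2, 8 or 24 h. Triphosphate measured in cell lysates and expressed as pmol/million hepatocytes. Quantification limit 2 ng/10^6 cells.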

The test system of data set [18] is Hepatocyte. The data set can be described thus: Prodrug conversion in human hepatocytes assessed as 2'-deoxy-2'-spirooxetane uridine triphosphate formation in presence of pan-CYP inhibitor 1-ABT by LC-MS/MS analysis. The format is ADME, cell-based.
Data set [19] concerns Hepatocyte. Nature of the data set: Prodrug conversion in mouse primary hepatocytes assessed as 2'-deoxy-2'-spirooxetane uridine triphosphate level per million cells at 62.5 uM after 4 hrs using radiolabelled compound by LC-MS/MS analysis. It is filed as ADME, cell-based. The gist of the method: (§4)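 Study A: fresh primary hepatocyte cultures from mouse, rat, dog and human incubated with tritiated prodrug at 2 or 62.5 µM for 4 or 24 h. Triphosphate in cell lysates reported as pmol/million hepatocytes. Duplicate or single measurements.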

In data set [20] the test system is Hepatocyte. Nature of the data set: Stability in rat primary hepatocyte supernatant assessed as parent compound level at 2 uM after 4 to 24 hrs using radiolabeled compound by HPLC analysis. The format is ADME, cell-based. Conditions: hepatocytes.
The test system of data set [21] is Hepatocyte. The data set can be described thus: Drug metabolism in rat primary hepatocytes assessed as 1-[(4aR,6R,7R,7aR)-2-hydroxy-2-oxidodihydro-4H-spiro[furo[3,2-d][1,3,2]dioxaphosphinine-7,2'-oxetan]-6-yl]pyrimidine-2,4(1H,3H)-dione formation at 2 to 62.5 uM after 24 hrs using radiolabelled compound by LC-MS/MS analysis. It is filed as ADME, cell-based. The gist of the method: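 Fresh primary hepatocyte cultures incubated with tritiated prodrug (5'-[3H]) at 2 and 62.5 µM for 4 and 24 h. Supernatants taken after protein precipitation and profiled by HPLC with radioactivity detection. Cell lysates profiled for metabolites by radio-LC. Cyclic monophosphate also measured by LC/MS/MS.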

For data set [22], the system named is Hepatocyte. Nature of the data set: Prodrug conversion in human primary hepatocytes assessed as 2'-deoxy-2'-spirooxetane uridine triphosphate level per million cells at 62.5 uM after 24 hrs using radiolabelled compound by LC-MS/MS analysis. It is filed as ADME, cell-based. In short, it runs like this: as §4

Cytochrome P450 3A4, sequence (P08684 whole entry): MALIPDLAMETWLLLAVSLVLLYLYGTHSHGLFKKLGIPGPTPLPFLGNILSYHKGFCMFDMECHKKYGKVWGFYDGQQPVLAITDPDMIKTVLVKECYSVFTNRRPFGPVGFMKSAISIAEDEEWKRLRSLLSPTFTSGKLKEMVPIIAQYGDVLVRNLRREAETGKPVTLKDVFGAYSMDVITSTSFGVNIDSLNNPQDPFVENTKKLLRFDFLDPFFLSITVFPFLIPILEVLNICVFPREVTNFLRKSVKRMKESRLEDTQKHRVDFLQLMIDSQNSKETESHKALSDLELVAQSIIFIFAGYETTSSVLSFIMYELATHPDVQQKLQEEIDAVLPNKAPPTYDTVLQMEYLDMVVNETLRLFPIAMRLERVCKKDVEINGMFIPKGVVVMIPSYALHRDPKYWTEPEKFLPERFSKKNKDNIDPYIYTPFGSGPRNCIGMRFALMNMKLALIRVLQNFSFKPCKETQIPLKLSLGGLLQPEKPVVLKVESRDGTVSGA

For `CC(C)O[P@@]1(=O)OC[C@H]2O[C@@H](n3ccc(=O)[nH]c3=O)[C@@]3(CCO3)[C@@H]2O1`, the Drug uptake entry in data set [1] and in data set [11] was “Active” in each case. Besides, the Drug metabolism entry in [2] is on record as “metabolite_notdetected”; in data set [6], “metabolite_detected”; in data set [17], 0.151 pmol; in data set [18] it was “metabolite_notdetected”. In addition, the time to peak (Tmax) in data set [3] turned out to be 4 h; in [9], 1.5 h; in [15] it was 1 h. For the same molecule, the partition ratio (Kp) in data set [4] amounted to 0.57; in [7], 1.4. Also, the AUC in [5] turned out to be 129396 ng·h/g. This molecule showed a half-life in data set [8] of 2.1 h. In addition, the Tlast in data set [10] and in [14] was 30 h throughout. In data set [12], the CL stood at 0.058 µL/min. Moreover, the Activity entry in [13] was “Dose-dependent effect”. Also, the AUClast in data set [16] turned out to be 35596 ng·h/g.

As for `[3H]C1O[P@](=O)(OC(C)C)O[C@@H]2[C@@H]1O[C@@H](n1ccc(=O)[nH]c1=O)[C@@]21CCO1` (some centres not stated), the figures for the Drug metabolism in data set [19], in data set [21] and in [22] were 0.12 pmol, “metabolite_detected” and 0.38 pmol, respectively. For the same molecule, in [20], the Stability entry is “Stable”.

A word on the Tmax: it is the time at which the peak concentration occurs. Usually Kp stands for tissue or fluid exposure divided by exposure in the circulation. As a reminder, the half-life is how long it takes for the measured level to halve. A higher half-life goes with slow decline.
